In data set [1] the test system is DTC. The settings on record: study of 20 patients; cited from earlier work.
Data set [2] relates to progressive radioiodine refractory DTC. Conditions: cited from earlier work.
For data set [3], the system named is thyroid cancer cell lines and xenograft models. Conditions: preclinical studies in DTC; cited from earlier work.
Data set [4] in a line: Plasma pharmacokinetics in DTC expansion cohort. It is filed as in vivo, human. Conditions: steady-state trough. In a few lines:
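Oral once-daily dosing in patients, 28-day cycles. The VEGFR inhibitor was profiled over 0–24 h after the first dose (C1D1). Troughs for both drugs were taken on C1D15 and at the second biopsy (C2D1 ± 48 h). Plasma was acetonitrile-extracted and run by positive-ESI LC-MS/MS: MEK inhibitor range 1–200 ng/mL; VEGFR inhibitor range 0.010–1 μg/mL, with 1:100 dilution up to 100 μg/mL. Noncompartmental analysis: Cmax observed, AUC by linear trapezoidal rule, Css,min averaged from both troughs.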

Take `Cn1cnc2c(F)c(Nc3ccc(Br)cc3Cl)c(C(=O)NOCCO)cc21` [Selumetinib]: in data set [1], the “PRs, patients” value is listed as “five” and the “stable disease, patients” value is recorded as “three”.
Take `Cc1ccc(Nc2nccc(N(C)c3ccc4c(C)n(C)nc4c3)n2)cc1S(N)(=O)=O` [pazopanib]: the “PR rate, papillary thyroid cancer” value in data set [2] (5/11 patients as printed) is listed as 33%. Besides, the “PR rate, follicular thyroid cancer” value in data set [2] (8/11) is recorded as 73%. Also, the “RECIST partial response (PR) rate” value in data set [2] (single-agent pazopanib, DTC overall) is 49%. Also, in data set [2] (single-agent pazopanib), the “median PFS” value is given as 360 days. Also, in data set [3], the “effect on p-ERK” value is reported as “paradoxical upregulation of p-ERK”. Further, the “Css,min” value in data set [4] (pazopanib 800 mg with trametinib 2 mg daily) worked out at 33.8 ± 17.3 µg/mL.
`CC(=O)Nc1cccc(-n2c(=O)n(C3CC3)c(=O)c3c(Nc4ccc(I)cc4F)n(C)c(=O)c(C)c32)c1` [trametinib]: in data set [4] (trametinib 2 mg with pazopanib 800 mg daily), the “Css,min” value was 0.0187 ± 0.0066 µg/mL.
